# From PubChem BioAssay
# SR-BI DiI inh = mouse SR-BI HDL lipid transfer inhibition; inhibition, % at 12.5 µM; ldlA[mSR-BI] CHO cells, DiI-HDL uptake fluorescence, 3 h; Q61009; AID 488896; 320,000 compounds, 0.96% hits;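 active = mean replicate inhibition of at least 70% and a set share of replicates each scoring 70 or more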;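 note: 0% = median of neutral control wells and 100% = median of positive control wells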
# Target sequence (Q61009 whole entry, looked up): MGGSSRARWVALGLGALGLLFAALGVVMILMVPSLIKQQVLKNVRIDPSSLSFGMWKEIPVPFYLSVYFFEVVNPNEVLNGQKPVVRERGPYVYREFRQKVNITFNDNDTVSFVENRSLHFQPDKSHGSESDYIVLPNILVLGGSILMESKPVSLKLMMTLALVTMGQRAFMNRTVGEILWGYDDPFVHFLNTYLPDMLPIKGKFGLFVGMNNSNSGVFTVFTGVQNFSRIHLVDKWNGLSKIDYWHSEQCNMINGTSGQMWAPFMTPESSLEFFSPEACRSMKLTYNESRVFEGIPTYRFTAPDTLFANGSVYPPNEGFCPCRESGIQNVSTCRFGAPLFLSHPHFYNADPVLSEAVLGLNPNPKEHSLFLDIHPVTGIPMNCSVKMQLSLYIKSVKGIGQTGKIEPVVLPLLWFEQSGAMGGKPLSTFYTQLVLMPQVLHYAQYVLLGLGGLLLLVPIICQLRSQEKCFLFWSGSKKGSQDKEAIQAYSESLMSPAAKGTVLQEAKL
# SR-BI DiI-HDL act = SR-BI HDL lipid transfer activation. AID 504775. CHO ldlA[mSR-BI] cells, DiI-HDL uptake fluorescence, 3 h; 100 = double the neutral-control signal. activation, % at 12.5 µM. 320,000 compounds, 0.096% hits;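 active = mean replicate activation of at least 60% and every replicate at or above 60%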;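 note: 0% = median plate neutral-control signal and 100% = twice that signal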
#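 material = CHO ldlA[mSR-BI] cells | medium = Ham's F12 with 0.5% BSA, HEPES 25 mM, pH 7.4 | reagent = fluorescent DiI-HDL, 10 µg/mL final | compound dosing = single-point compound dose | incubation = 3 h, 37 °C | measured by = bottom-read fluorescence, 550/595 nm | measure = HDL uptake via cellular fluorescence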
# SMARCA2 activ = activators of SMARCA2 function; 370,000 compounds, 1% hits; activation, % at 9.1 µM; AID 652017; MG213 cells, MMTV-luciferase reporter, dexamethasone, overnight; in the data active = activation above about 7.8%;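 note: 0% = vehicle wells and 100% = reference activator wells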
# Lipid droplet = modulators of hepatic lipid droplet formation. AML12 mouse hepatocytes, oleate lipid droplets, BODIPY imaging. inhibition, % at 6.5 µM. 240,000 compounds, 0.4% hits. AID 1656;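 active = lipid droplet intensity inhibited by at least 50%, with more than 500 cells counted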
#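 System: AML12 hepatocytes (mouse). Probe or stimulus: oleic acid at 100 µM to induce lipid droplet formation. Times: overnight treatment with compound plus oleate. Detection: Image-based BODIPY and DAPI two-channel analysis. Evaluation: percent inhibition of filter-corrected integrated lipid droplet intensity per well.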
# AHR activator = activators of human aryl hydrocarbon receptor. P35869. AHR-responsive luciferase reporter cells, luminescence. activation, % at 5 µM. 320,000 compounds, 2.5% hits. AID 2796; in the data active = activation above about 47%;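 note: 0% = vehicle wells and 100% = reference agonist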
# Yeast superoxide = caloric restriction mimetics inhibiting age-related superoxide in yeast | 330,000 compounds, 0.18% hits | AID 2690 | S. cerevisiae aged cells, superoxide DHE fluorescence; hits give low values | superoxide response (% of plate mean), % at 10 µM;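 active = superoxide response under a set limit, about three screen SD below normal, cut at about 65% in these data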;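 note: yeast aged for seven days with compound at 30 °C before DHE staining; 100% = average MFI of all compound-treated wells on the plate with controls excluded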
# Active calls of the source: *; / = not tested or not shown. Compounds with a hit are over-represented: about 4.3% of the library has one in this group of screens.
SMILES,SR-BI DiI inh,SR-BI DiI-HDL act,SMARCA2 activ,Lipid droplet,AHR activator,Yeast superoxide
Cc1cc(CN2CCCCC2C(=O)Nc2ccc(Oc3cccnc3)cc2)oc1C (configuration not stated),79*,/,0,-54,9,115
COc1ccc(-c2cc(C(=O)N3CCCCCC3)c3ccccc3n2)cc1,75*,-75,3,/,/,/
Cc1ccc2c(c1)c1ccc3c(c1n2C)C(=O)C=CC3=O,71*,-71,-2,11,/,/
COc1cc(OC)cc(C(=O)Nc2ccc(N3CCN(C(=O)c4cccs4)CC3)cc2)c1,58,-57,-4,8,53*,96
CCc1ccc(Nc2ncccc2C#N)cc1,-27,27,-2,/,52*,100
CCCN1CCN(CCCNC(=O)c2ccc3c(=O)n(CCc4ccccc4)c(=O)[nH]c3c2)CC1,-6,6,-1,24,1,92
COc1ccccc1NC(=O)c1ccccc1C(=O)O,-19,19,-6,0,1,113
O=C1C=C(c2cc(C(F)(F)F)cc(C(F)(F)F)c2)C[C@@H](c2ccc(Cl)cc2)C1,74*,-74,-1,/,0,99
CCN(C(=O)COC(=O)c1ccccc1NCc1ccco1)c1c(N)n(Cc2ccccc2)c(=O)[nH]c1=O,73*,-73,2,/,/,/
Cc1ccc(-c2nc(Nc3ccc(O)cc3)c3ccccc3n2)cc1,107*,-107,4,/,54*,99
CCCC(=O)Nc1nc(C)c(-c2csc(Nc3ccc(Cl)cc3)n2)s1,63,-63,1,/,65*,/
O=C(Nc1ccc(Cl)cc1)Nc1ccc(N2CCCC2)c(S(=O)(=O)Nc2ccccc2Cl)c1,102*,-102,-2,-22,6,92
COc1ccccc1NC(=O)OC1CC2CC1[C@H]1CCCCN1[C@H]2Cc1ccccc1 (some centres not stated),/,/,-3,/,/,/
N#Cc1nc(COc2ccccc2)oc1NCCCn1ccnc1,-3,3,-3,-20,79*,96
COc1ccc(C2CC(=O)C(c3ccccc3OC)=CN2Cc2ccccc2)cc1 (configuration not stated),/,/,-3,/,/,/
O=C(OC12CCCN(C1)/C(=C/c1cccc(Cl)c1)C2)c1ccno1 (configuration not stated),/,/,-1,/,/,/
CC(=O)Nc1ccc(O)c(-c2nc3ccccc3s2)c1,28,-28,3,6,72*,102
C=CCNC(=O)Nc1ccc2c(c1)[C@@]1(CC(=O)N(CC(C)C)C1c1ccccc1)C(=O)N2C (some centres not stated),/,/,-4,/,/,/
C[C@H]1Cn2cnc(C(=O)N3CCN(c4ccccc4)CC3)c2C(=O)N1,/,/,-1,/,/,/
CNc1cc(Cl)nc(SC)n1,-53,53,-2,2,1,108
CC(=O)Nc1ccc(N2C(C(C)=O)=NN(c3ccc(Cl)cc3)C2c2sccc2C)cc1 (configuration not stated),4,-4,-1,-28,66*,84
CCOC(=O)C1=C(C(=O)OCC)C2N(Cc3ccc(Br)cc3)c3ccccc3[C@@]23C[C@@H](C(=O)OC)N(S(=O)(=O)c2cccs2)C3=N1 (some centres not stated),/,/,-6,/,/,/
COc1ccc(C(=O)Nc2ccc(N3CCN(C(=O)c4cccs4)CC3)cc2)cc1Br,72*,-72,-5,17,-2,95
N#C/C=C/C(=C\Nc1ccc(Cl)cc1)S(=O)(=O)c1ccccc1,85*,-85,-4,-5,8,112
O=C(Nc1nnc(C(F)(F)F)s1)C1COc2ccccc2O1 (configuration not stated),-12,12,-2,-8,4,86
Cc1ccc(/C=N/NC(=O)c2c[nH]c3ccccc23)o1,-29,29,/,13,72*,89
COCc1[nH]nc2c1C(c1ccc(F)cc1)NC2=O (configuration not stated),/,/,-4,/,/,/
Cc1ccc(NNC(=S)Nc2ccc(C(C)C)cc2)c(C)c1,6,-6,0,24,66*,94
Cc1ccccc1OCc1nc2ccccc2c(=O)n1N,18,-18,5,20,14,96
COc1ccc(S(=O)(=O)Nc2noc3ccccc23)cc1,-1,1,0,1,8,102
